Measurements: PMC5743405 (International Journal of Oncology, 2017)
Entries after “also recorded” stand apart in the source; their conditions may differ.

Assays:
PTAFR = experiment: PathHunter β-arrestin; format: cell-based; conditions: 6 μM
How it was run: (§1)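 β-Arrestin recruitment to GPCR read by β-galactosidase fragment complementation and chemiluminescence. Agonist: % = 100 × (test − vehicle)/(max control ligand − vehicle), hit at >30% and RLU > baseline + 3 SD. Antagonist, against EC80 agonist: % inhibition = 100 × (1 − (test − vehicle)/(EC80 − vehicle)), hit at >35% and RLU < EC80 − 3 SD.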

CCR1 = experiment: PathHunter β-arrestin; format: cell-based; conditions: antagonist mode, 6 μM
How it was run: (§2)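 β-Arrestin recruitment assay: the enzyme acceptor is fused to β-arrestin and the ED fragment to the GPCR. Recruitment restores β-galactosidase, read by chemiluminescence. % activity = 100% × (test − vehicle)/(max control ligand − vehicle). % inhibition = 100% × (1 − (test − vehicle)/(EC80 control − vehicle)). An agonist hit needs >30% activity and RLU > baseline + 3×SD. An antagonist hit needs >35% inhibition and RLU < EC80 RLU − 3×SD.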

FPR1 = experiment: PathHunter β-arrestin; format: cell-based; conditions: antagonist mode, 6 μM
How it was run: (§3)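 Engineered cells express the receptor fused to one β-galactosidase fragment (ED) and β-arrestin fused to the complementing fragment (EA). Receptor activation recruits β-arrestin, which restores enzyme activity, and this is read by chemiluminescence (RLU). Agonist % activity is 100% × (test − vehicle)/(maximal control ligand − vehicle). Antagonist mode is challenged with an EC80 control agonist, and % inhibition is 100% × (1 − (test − vehicle)/(EC80 − vehicle)). Hits require >30% activity or >35% inhibition, plus a 3×SD RLU margin.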

CXCR7 = experiment: PathHunter β-arrestin; format: cell-based; conditions: antagonist mode, 6 μM
How it was run: as §3

DRD5 = experiment: PathHunter β-arrestin; format: cell-based; conditions: 6 μM
How it was run: as §3

c-Myc = experiment: RT2 qPCR primer assay, JJ012 cells; format: cell-based, human
How it was run: (§4)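 RNA extracted from treated and control JJ012 cells, checked by spectrophotometry and reverse transcribed. SYBR Green qPCR with custom primer assays on three samples in technical triplicates. Ct normalized to the average of GAPDH and ACTB. Fold change vs control by 2^−ΔΔCt, shown as a heat map of average Ct.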

MTNR1A = experiment: PathHunter β-arrestin; format: cell-based; conditions: 6 μM
How it was run: (§5)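 Vendor-run (DiscoveRx) PathHunter enzyme fragment complementation. β-Arrestin carries the EA fragment and the receptor carries ED; recruitment restores β-gal activity, read by chemiluminescence (RLU). Agonist % activity = vehicle-subtracted RLU relative to max control ligand (gpcrMAX) or to vehicle (orphanMAX). Antagonist % inhibition = 100% × (1 − vehicle-subtracted sample RLU / vehicle-subtracted EC80 agonist control RLU).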

BRS3 = experiment: PathHunter β-arrestin; format: cell-based; conditions: antagonist mode, 6 μM
How it was run: as §2

AGTR1 = experiment: PathHunter β-arrestin; format: cell-based; conditions: agonist mode, 6 μM
How it was run: as §2

nucleolin = experiment: western blot, JJ012 cells; format: cell-based, human; conditions: vs untreated control, overnight incubation
ADCYAP1R1 = experiment: PathHunter β-arrestin; format: cell-based; conditions: 6 μM
How it was run: as §2

MUC5B = experiment: RT2 qPCR primer assay, JJ012 cells; format: cell-based, human; conditions: 1 μg/ml PRP-1; heat map, vs nontreated control, technical triplicates
How it was run: as §4

OXER1 = experiment: PathHunter β-arrestin; format: cell-based; conditions: agonist mode, 6 μM
F2RL1 = experiment: PathHunter β-arrestin; format: cell-based; conditions: antagonist mode, 6 μM
How it was run: as §3

GALR2 = experiment: PathHunter β-arrestin; format: cell-based; conditions: agonist mode, 6 μM
How it was run: as §3

OPRK1 = experiment: PathHunter β-arrestin; format: cell-based; conditions: antagonist mode, 6 μM
How it was run: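 GPCR-ED fusion and β-arrestin-EA fusion; arrestin recruitment restores β-galactosidase, read by chemiluminescence. Antagonist mode uses EC80 agonist challenge. % inhibition = 100 × (1 − (test − vehicle RLU)/(EC80 control − vehicle RLU)). Hit requires >35% inhibition and mean RLU below EC80 RLU − 3 × EC80 SD.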

TLR4 = experiment: western blot, JJ012 cells; format: cell-based, human; conditions: vs untreated control, overnight incubation
HRH1 = experiment: PathHunter β-arrestin; format: cell-based; conditions: agonist mode, 6 μM
How it was run: as §5

GPR119 = experiment: PathHunter β-arrestin; format: cell-based; conditions: 6 μM
How it was run: as §5

TLR2 = experiment: western blot, JJ012 cells; format: cell-based, human; conditions: vs untreated control, overnight incubation
How it was run: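 JJ012 cells seeded at 1×10^6 cells/ml in 6-well clusters and incubated overnight at 37°C, 5% CO2 with or without test compound. Lysed with protease inhibitor (1:100) and centrifuged at 15,000 × g, 4°C. Protein loaded at 20 μg/lane with reducing agent, run on polyacrylamide gel, transferred to PVDF, probed with rabbit anti-TLR primaries and HRP-linked secondaries.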

P2RY12 = experiment: PathHunter β-arrestin; format: cell-based; conditions: 6 μM
How it was run: as §1

UTR2 = experiment: PathHunter β-arrestin; format: cell-based; conditions: 6 μM
How it was run: as §1

PROKR1 = experiment: PathHunter β-arrestin; format: cell-based; conditions: 6 μM
How it was run: as §1

LTB4R = experiment: PathHunter β-arrestin; format: cell-based; conditions: agonist mode, 6 μM
How it was run: as §5

CCR5 = experiment: PathHunter β-arrestin; format: cell-based; conditions: antagonist mode, 6 μM
How it was run: as §3

C5AR1 = experiment: PathHunter β-arrestin; format: cell-based; conditions: antagonist mode, 6 μM
How it was run: as §2

DRD3 = experiment: PathHunter β-arrestin; format: cell-based; conditions: 6 μM
How it was run: as §3

TBXA2R = experiment: PathHunter β-arrestin; format: cell-based; conditions: 6 μM
How it was run: as §1

TACR1 = experiment: PathHunter β-arrestin; format: cell-based; conditions: 6 μM
How it was run: as §1

PTHR2 = experiment: PathHunter β-arrestin; format: cell-based; conditions: antagonist mode, 6 μM
FFAR1 = experiment: PathHunter β-arrestin; format: cell-based; conditions: agonist mode, 6 μM
How it was run: as §3

## Proline rich polypeptide 1 [PRP-1]
PTAFR; agonist mode
  % Activity: 1%
PTAFR; antagonist mode
  % Inhibition: −8%
CCR1
  % Inhibition: −3%
FPR1
  % Inhibition: −4%
CXCR7
  % Inhibition: −2%
DRD5; agonist mode
  % Activity: 1%
DRD5; antagonist mode
  % Inhibition: −8%
c-Myc; 10 μg/ml PRP-1, heat map, technical triplicates
  gene expression: went down drastically
c-Myc; qRT-PCR, 1 and 10 μg/ml
  c-Myc gene expression, dose response: downregulation of its gene expression in dose-response manner
MTNR1A; agonist mode
  % Activity: 2%
MTNR1A; antagonist mode
  % Inhibition: −9%
BRS3
  % Inhibition: 4%
AGTR1
  % Activity: 2%
nucleolin
  protein expression: no changes in nucleolin protein expression
ADCYAP1R1; agonist mode
  % Activity: 1%
ADCYAP1R1; antagonist mode
  % Inhibition: −6%
MUC5B
  gene expression: high expression; also recorded: the most upregulation after the treatment with 1 μg/ml
OXER1
  % Activity: −2%
F2RL1
  % Inhibition: 3%
GALR2
  % Activity: 1%
OPRK1
  % Inhibition: −12%
TLR4
  protein expression: PRP-1 did not have any effect
HRH1
  % Activity: 1%
GPR119; agonist mode
  % Activity: 3%
GPR119; antagonist mode
  % Inhibition: −1%
TLR2
  protein expression: strong upregulation; also recorded: upregulated protein expression of TLR1 and TLR2 in dose-dependent manner
P2RY12; agonist mode
  % Activity: 1%
P2RY12; antagonist mode
  % Inhibition: 8%
UTR2; agonist mode
  % Activity: 3%
UTR2; antagonist mode
  % Inhibition: −7%
PROKR1; agonist mode
  % Activity: 2%
PROKR1; antagonist mode
  % Inhibition: −2%
LTB4R
  % Activity: 1%
CCR5
  % Inhibition: −2%
C5AR1
  % Inhibition: 3%
DRD3; agonist mode
  % Activity: 2%
DRD3; antagonist mode
  % Inhibition: −15%
TBXA2R; agonist mode
  % Activity: 1%
TBXA2R; antagonist mode
  % Inhibition: −10%
TACR1; agonist mode
  % Activity: 1%
TACR1; antagonist mode
  % Inhibition: −2%
PTHR2
  % Inhibition: −1%
FFAR1
  % Activity: 3%
